Experiment [1] concerns the target T1, GABA A receptor alpha-3/beta-2/gamma-2 (Homo sapiens, UniProt P18507+P34903+P47870).
T1 sequence (P47870 whole entry): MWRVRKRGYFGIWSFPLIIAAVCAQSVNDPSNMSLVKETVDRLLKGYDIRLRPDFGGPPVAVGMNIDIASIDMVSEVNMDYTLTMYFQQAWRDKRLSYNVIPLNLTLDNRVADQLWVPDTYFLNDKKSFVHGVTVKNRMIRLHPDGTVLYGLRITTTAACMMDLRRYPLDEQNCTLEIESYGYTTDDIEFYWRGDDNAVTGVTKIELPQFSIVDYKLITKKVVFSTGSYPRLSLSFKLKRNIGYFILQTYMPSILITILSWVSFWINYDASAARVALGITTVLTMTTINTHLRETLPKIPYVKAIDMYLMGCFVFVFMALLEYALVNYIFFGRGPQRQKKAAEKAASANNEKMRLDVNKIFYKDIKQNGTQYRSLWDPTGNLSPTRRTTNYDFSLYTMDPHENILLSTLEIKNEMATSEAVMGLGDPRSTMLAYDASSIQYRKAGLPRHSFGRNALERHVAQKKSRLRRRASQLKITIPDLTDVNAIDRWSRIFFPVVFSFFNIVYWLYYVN
T1 sequence (P18507 whole entry): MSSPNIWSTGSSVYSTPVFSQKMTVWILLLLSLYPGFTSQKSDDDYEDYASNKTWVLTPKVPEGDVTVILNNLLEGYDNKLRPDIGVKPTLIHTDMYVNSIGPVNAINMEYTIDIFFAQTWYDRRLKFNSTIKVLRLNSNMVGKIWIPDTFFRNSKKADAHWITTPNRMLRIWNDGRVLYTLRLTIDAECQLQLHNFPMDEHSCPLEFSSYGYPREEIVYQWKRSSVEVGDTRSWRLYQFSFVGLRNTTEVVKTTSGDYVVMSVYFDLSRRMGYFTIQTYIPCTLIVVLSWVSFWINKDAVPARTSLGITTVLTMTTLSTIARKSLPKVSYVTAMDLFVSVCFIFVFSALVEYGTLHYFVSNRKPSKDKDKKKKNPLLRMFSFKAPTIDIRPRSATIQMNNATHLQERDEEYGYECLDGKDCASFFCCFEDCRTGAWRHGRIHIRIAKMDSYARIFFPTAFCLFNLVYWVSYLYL
T1 sequence (P34903 whole entry): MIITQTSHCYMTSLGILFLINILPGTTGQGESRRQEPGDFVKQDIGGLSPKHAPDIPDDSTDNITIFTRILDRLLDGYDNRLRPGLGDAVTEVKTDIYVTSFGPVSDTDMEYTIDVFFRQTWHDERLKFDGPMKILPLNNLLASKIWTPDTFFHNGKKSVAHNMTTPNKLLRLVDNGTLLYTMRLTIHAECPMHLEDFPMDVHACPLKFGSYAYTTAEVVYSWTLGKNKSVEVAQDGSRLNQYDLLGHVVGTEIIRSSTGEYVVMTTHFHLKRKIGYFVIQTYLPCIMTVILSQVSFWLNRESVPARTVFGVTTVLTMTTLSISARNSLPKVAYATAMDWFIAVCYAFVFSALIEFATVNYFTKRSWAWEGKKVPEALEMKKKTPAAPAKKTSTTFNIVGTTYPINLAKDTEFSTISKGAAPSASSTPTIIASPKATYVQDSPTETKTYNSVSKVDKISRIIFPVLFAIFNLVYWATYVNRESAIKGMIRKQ
Nature of the experiment: Displacement of [3H]Flumazenil from human GABA-Aalpha3 receptor plus beta-2-gamma-2 expressed in HEK293 cells. The experiment is classed as cell-based. An outline of the steps: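 Membranes of HEK 293 cells carrying human α1β2γ2S or α3β2γ2S GABAA receptors, ca. 25 µg protein per 0.55 mL assay in Tris-citrate 50 mM pH 7.1. Incubated with 1 nM [3H]flumazenil (87 Ci/mmol) and test substance at 0-4 °C for 40 min, then filtered on GF/C and washed. Nonspecific binding taken with 1 µM clonazepam.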
For orientation: Loss of bound radioactivity is the signal in a displacement assay; it reports binding, not function.

Experiment [2] in a line: Selectivity for human GABA-Aalpha1 receptor plus beta-2-gamma-2 over GABA-Aalpha3 receptor plus beta2gamma2.
The target in experiment [3] is GABA-A receptor; anion channel. Nature of the experiment: Displacement of [3H]flumazenil from GABA-A receptor in rat cortical membranes. The experiment is classed as cell membranes, Membrane. Summed up: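 Rat cortex was homogenized in Tris-HCl, washed by centrifugation, incubated 30 min at 37 °C, and stored frozen. Assays used ca. 50 µg protein per 0.55 mL in Tris-citrate 50 mM pH 7.1 with 1 nM [3H]flumazenil for 40 min on ice, then filtered. Nonspecific binding came from 1 µM clonazepam.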

The target in experiment [4] is GABA A receptor alpha-1/beta-2/gamma-2 (Homo sapiens). Nature of the experiment: Displacement of [3H]Flumazenil from human GABA-Aalpha1 receptor plus beta-2-gamma-2 expressed in HEK293 cells.

Usually Ki stands for the dissociation constant of the complex between target and ligand, obtained from inhibition or displacement. On to `CCc1ccc2ncc(C(=O)OCCC(C)C)c(O)c2c1`, for which the results for the Ki in experiment [1], in experiment [3] and in experiment [4] were 89 nM, 28 nM and 4.1 nM, respectively. The Ratio Ki in experiment [2] amounted to 22.

`CCCNC(=O)c1cnc2ccc(Cc3ccccc3)cc2c1O`: in experiment [3], the Ki is 0.048 nM.

Take `CCOC(=O)c1cnc2ccc(Br)cc2c1O`: the results for the Ki in experiment [1], in experiment [3] and in experiment [4] were 26 nM, 16 nM and 14 nM, respectively. Also, the Ratio Ki in experiment [2] was determined as 2.

In turn, `CCc1ccc2ncc(C(=O)OCC(C)CC)c(O)c2c1` (stereo unspecified) registered a Ki in experiment [3] of 28 nM.

`CCOC(=O)c1cnc2ccc(C(F)(F)F)cc2c1O` had a Ki in experiment [3] of 122 nM.

In the case of `CCOC(=O)c1cnc2ccc(Cc3ccccc3)cc2c1O`, the Ki in experiment [1] was 7.2 nM; in experiment [3], 1.4 nM; in experiment [4] it was 0.27 nM.

Consider `CCCOC(=O)c1cnc2cc(C)nn2c1O`, for which the Ki in experiment [3] amounted to 870 nM.

Compound `CCOC(=O)c1c(C)nc2ccc(Br)cc2c1O` showed a Ki in experiment [3] of 4200 nM.

Turning to `CCOC(=O)c1c[nH]c2ccc(Cc3ccccc3)cc2c1=O`, in experiment [2], the Ratio Ki stood at 27.

On to `CCOC(=O)c1cnc2ccc(C(C)C)cc2c1O`, for which the Ki in experiment [3] was 15 nM.

In turn, `CCCNC(=O)c1cnc2ccc(CC)cc2c1O` displayed a Ki in experiment [3] of 0.26 nM.

`CCc1ccc2ncc(C(=O)OC(CC)CC)c(O)c2c1` yielded an inhibition constant Ki in experiment [3] of 2600 nM.

`CCOC(=O)c1cnc2ccccc2c1O` registered a Ki in experiment [3] of 78 nM.

`CCCCCOC(=O)c1cnc2ccc(CC)cc2c1O` gave a Ki in experiment [3] of 35 nM.

As for `CCCc1ccc2ncc(C(=O)OCC)c(O)c2c1`, in experiment [3], the Ki was found to be 17 nM.

In the case of `CCc1ccc2ncc(C(=O)OC(C)CC(C)C)c(O)c2c1` (stereo unspecified), affinity in experiment [3] was put at a Ki of 295 nM.

Compound `CCOC(=O)c1cnc2ccc(CC)cc2c1O` came in with a Ki in experiment [3] of 20 nM.

`CCOC(=O)c1cnc2ccnn2c1O`: the Ki in experiment [3] is above 10000 nM.

Take `CCc1ccc2ncc(C(=O)OCC(CC)CC)c(O)c2c1`: in experiment [3], the affinity corresponds to a Ki of 92 nM.

`CCOC(=O)c1cnc2cc(C)nn2c1O` returned a Ki in experiment [3] above 10000 nM.

`CCCCNC(=O)c1cnc2ccc(CC)cc2c1O` yielded a Ki in experiment [3] of 0.54 nM.

In the case of `CCCOC(=O)c1cnc2ccc(CC)cc2c1O`, the Ki in experiment [3] worked out at 1.8 nM.

`CCCOC(=O)c1cnc2ccc(Cc3ccccc3)cc2c1O`: the Ki in experiment [3] was 0.17 nM.

Consider `CCc1ccc2ncc(C(=O)OC(C)C)c(O)c2c1`, for which the Ki in experiment [3] was 214 nM.

As for `CCCCOC(=O)c1cnc2ccccc2c1O`, the Ki in experiment [3] was determined as 54 nM.

For `CCc1ccc2ncc(C(=O)OC3CCCC3)c(O)c2c1`, affinity in experiment [3] was put at a Ki of 19 nM.

The compound `CCCCOC(=O)c1cnc2ccc(CC)cc2c1O` displayed a Ki in experiment [3] of 13 nM.

Take `CCc1ccc2ncc(C(=O)O)c(O)c2c1`: in experiment [3], the affinity corresponds to a Ki of 208 nM.

The values above are taken from ChEMBL document CHEMBL1146066, “4-quinolone derivatives: high-affinity ligands at the benzodiazepine site of brain GABA A receptors. synthesis, pharmacology, and pharmacophore modeling” (J Med Chem, 2006).
